From PubChem BioAssay come the findings set out here.

Calls of active or inactive are those of the source.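 How the source made its calls, unless noted: active means NADPH fluorescence slope more negative than the mean of all samples by about 3 SD, 99.7% confidence; inactive means the rest.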

The nature of test [1]: inhibitors of TNFa-induced NFkB p65 translocation, primary screen, imaging, HUVEC, MLSMR starter and 10KST1 sets (AID 438;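 active means inhibition above 20% together with a positive visual image hit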;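 further: compound added about 3h40 before a 20 min TNFalpha stimulation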;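 on inhibition: signal is the nuclear over cytoplasmic p65 intensity ratio per well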). Conditions: HUVEC TNFa-induced p65 nuclear translocation; cell count: measured here: nuclei count (cytotoxicity indicator), at 2.08 µM; inhibition: at 2 µM, stronger effect = higher value, 0% TNFa-plus-vehicle, 100% no-TNFa wells.
The nature of test [2]: inhibitors of mutant huntingtin aggregation, primary screen, imaging, exon1htt(103Q)mCFP cells, high-content imaging (AID 483;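 active means visual image review flags a hit and inhibition of aggregation exceeds 20%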;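 further: compound exposure lasted 3 days before fixation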;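 on nuclei count: percent of the per-plate median nuclei count of sample wells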). The settings on record: exon1htt(103Q)mCFP cell line, aggregate imaging, at 2 µM; inhibition of aggregation: stronger effect = higher value; nuclei count: measured here: cell count, toxicity.
Test [3] is described as follows: inhibitors of E-selectin induction by TNFa, primary screen, imaging, HUVEC, immunofluorescence, MLSMR starter and 10KST1 sets (AID 487;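 active means visually confirmed hit in the image check and inhibition above 20%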;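 on inhibition: signal is fraction of cell area covered by stained E-selectin grains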;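 on nuclei count: 100% = median nuclei count of all wells on the same plate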). Conditions: HUVEC TNFalpha-induced E-selectin immunofluorescence imaging, at 2 µM; inhibition: stronger effect = higher value; nuclei count: measured here: cell number, toxicity.
In test [4] the target is Voltage-gated potassium channel subunit beta-2 (Rattus norvegicus) (UniProt P62483). Briefly: KvBeta enzyme negative modulators, primary screen, biochemical, NADPH fluorescence (AID 622;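 active means fluorescence slope higher than the sample average by over 3 SD, cut at about -0.22 in these data, passing the limit was not always enough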;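 further: slope of raw intensity against log time taken from 70 to 1610 s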). Conditions: recombinant KvBeta, 4-cyanobenzaldehyde reduction, at 10 µM, stronger effect = higher value.
Chain of Voltage-gated potassium channel subunit beta-2 (Rattus norvegicus) (P62483 whole entry, looked up): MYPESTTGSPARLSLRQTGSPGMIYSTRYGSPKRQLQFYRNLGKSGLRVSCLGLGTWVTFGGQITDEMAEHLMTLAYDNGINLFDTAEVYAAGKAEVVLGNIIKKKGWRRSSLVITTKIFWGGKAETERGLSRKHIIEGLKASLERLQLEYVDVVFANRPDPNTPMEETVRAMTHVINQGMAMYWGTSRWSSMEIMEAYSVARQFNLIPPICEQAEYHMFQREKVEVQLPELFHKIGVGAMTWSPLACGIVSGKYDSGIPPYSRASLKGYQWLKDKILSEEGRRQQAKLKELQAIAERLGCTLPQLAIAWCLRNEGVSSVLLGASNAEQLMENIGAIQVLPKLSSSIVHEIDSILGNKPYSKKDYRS
Test [5] has the same target. The test is described as follows: KvBeta positive modulators, primary screen, biochemical, NADPH fluorescence (AID 623).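 Further: fluorescence intensity change per second fitted from 20 to 320 s.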 Conditions: Recombinant KvBeta, NADPH fluorescence decrease slope, 10 min; at 10 µM; stronger effect = lower value.
In test [6] the target is Muscarinic acetylcholine receptor M4 (Homo sapiens) (UniProt P08173). Briefly: compounds altering M4/GIRK thallium flux, either direction, primary screen, M4 allosteric agonist project, cell-based, HEK293 M4/GIRK, BTC-AM (AID 625;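 active means fluorescence slope after compound addition differing from the mean of all tested samples at 99.7% confidence, mostly higher but some lower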;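 further: thallium influx through GIRK channels coupled to M4 in HEK293 cells with BTC-AM dye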). Conditions: at 10 µM, actives lie on both sides. In outline: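 Material: HEK293 cells with M4 receptor and GIRK channels; Times: cells overnight at 37 °C, BTC-AM loading 1 h, reads 2 min total; Technique: kinetic BTC-AM fluorescence sampled at 1 Hz, 10 s pre-addition baseline; Read-out basis: slope over 15–24 s of trace normalized to starting intensity; Controls: carbachol positive, DMSO negative.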
Chain of Muscarinic acetylcholine receptor M4 (Homo sapiens) (P08173 whole entry, looked up): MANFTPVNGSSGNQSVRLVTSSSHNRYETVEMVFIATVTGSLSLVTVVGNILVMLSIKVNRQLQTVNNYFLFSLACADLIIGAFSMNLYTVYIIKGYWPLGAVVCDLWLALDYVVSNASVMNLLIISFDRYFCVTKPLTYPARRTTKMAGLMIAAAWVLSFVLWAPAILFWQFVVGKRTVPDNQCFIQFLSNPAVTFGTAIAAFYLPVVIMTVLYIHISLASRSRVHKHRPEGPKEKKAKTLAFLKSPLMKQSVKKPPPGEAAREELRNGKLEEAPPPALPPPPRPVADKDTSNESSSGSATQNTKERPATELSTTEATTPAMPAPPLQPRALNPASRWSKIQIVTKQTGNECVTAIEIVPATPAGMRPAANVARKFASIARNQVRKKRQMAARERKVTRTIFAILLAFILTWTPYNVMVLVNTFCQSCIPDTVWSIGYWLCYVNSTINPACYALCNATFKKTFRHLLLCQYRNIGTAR

A short description of test [7]: inhibitors of Sendai virus-induced IRF3 signaling, primary screen, TLR/RLR signaling modifier project, cell-based, Sendai virus stimulus, luciferase, 10K MLSCN set (AID 602276;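 active means inhibition at or above 50% at 10 µM; inactive means inhibition below 50%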;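 further: firefly luciferase from ISG56 promoter only with Renilla not read in this screen; 0% = Sendai virus plus DMSO and 100% = medium plus DMSO without virus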). Conditions: HEK293 RL24 IRF3 luciferase reporter, at 10 µM, stronger effect = higher value. A general note: A reporter such as luciferase makes a cellular process visible.
Test [8] is described as follows: inhibitors of poly I:C-induced TLR3 signaling, primary screen, cell-based, poly I:C stimulus, luciferase, 10K MLSCN set (AID 602277;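 active means inhibition of the reporter signal at or above 50%; inactive means inhibition below 50%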). The settings on record: HEK293-TLR3 RL24 IRF3 luciferase reporter, at 10 µM, stronger effect = higher value.

Take `Cc1ccc(C)c(N2CCN(C(=O)c3ccc(CS(=O)(=O)c4ccccc4C)o3)CC2)c1`: in test [1], the cell count was 555. For the same compound, the inhibition is -15.1% (inactive) in test [1], -45.9% (inactive) in test [3], 11.1% (inactive) in test [7] and 45.6% (inactive) in test [8]. In addition, the inhibition of aggregation in test [2] was 12.7% (inactive). For the same compound, the nuclei count in test [2] was 95.8%; in test [3], 125%. Further, the fluorescence slope in test [4] was -0.555 (inactive); in test [6], 0.00481 (inactive). Besides, the NADPH fluorescence slope in test [5] was 4.4e-05 (inactive).

Take `COc1nc(OC)nc(N2CCC(NC(=O)C(Cc3ccc(C(C)C)cc3)NC(C)=O)CC2)n1` (stereo not given): the cell count in test [1] came to 800. Moreover, the inhibition is -5.5% (inactive) in test [1], -10.4% (inactive) in test [3], 12.2% (inactive) in test [7] and 11.8% (inactive) in test [8]. Further, the inhibition of aggregation in test [2] was -37.6% (inactive). Also, the results for the nuclei count in test [2] and in test [3] were 119% and 130%, respectively. Moreover, the fluorescence slope in test [4] was -0.486 (inactive); in test [6], 0.00515 (inactive). The NADPH fluorescence slope in test [5] was -4.2e-05 (inactive).

With `O=C(Nc1ccccc1C(=O)NCC1CCCO1)c1ccco1` (stereo not given), the cell count in test [1] worked out at 304. Also, the inhibition was -8% (inactive) in test [1], -50.7% (inactive) in test [3], 9.09% (inactive) in test [7] and 15.4% (inactive) in test [8]. Further, in test [2], the inhibition of aggregation is -23.2% (inactive). For the same compound, the values for the nuclei count in test [2] and in test [3] were 95.5% and 123%, respectively. Besides, the values for the fluorescence slope in test [4] and in test [6] were -0.458 (inactive) and 0.00531 (inactive), respectively. Moreover, in test [5], the NADPH fluorescence slope was 2.2e-05 (inactive).

On to `COCCNc1nc(SCC(=O)N2CCN(c3ccccc3)CC2)nc2ccccc12`, for which the cell count in test [1] came out at 462. For the same compound, the inhibition is 4.1% (inactive) in test [1], -188% (inactive) in test [3], -2.13% (inactive) in test [7] and 8.34% (inactive) in test [8]. The inhibition of aggregation in test [2] is -53.8% (inactive). Moreover, the nuclei count in test [2] worked out at 70.8%; in test [3] it was 105%. Also, the fluorescence slope in test [4] was -0.395 (inactive); in test [6], 0.0054 (inactive). The NADPH fluorescence slope in test [5] is 4.2e-05 (inactive).

Take `Cc1ccc(Cn2ncc3c(NCCCN4CCOCC4)ncnc32)cc1`: in test [1], the cell count was determined as 642. Also, the inhibition in test [1] is -14.6% (inactive); in test [3], -8.1% (inactive); in test [7], 22.3% (inactive); in test [8], 11.4% (inactive). Also, the inhibition of aggregation in test [2] is 13.9% (inactive). Also, the nuclei count in test [2] was determined as 84.8%; in test [3] it was 98.3%. Besides, the fluorescence slope was -0.568 (inactive) in test [4] and 0.00555 (inactive) in test [6]. For the same compound, the NADPH fluorescence slope in test [5] is -1.3e-05 (inactive).

Turning to `CCC(=O)c1ccc(OCCN2CCOCC2)cc1`, the cell count in test [1] came out at 387. In addition, the inhibition in test [1] is -5.3% (inactive); in test [3] it was -104% (inactive); in test [7], 6.75% (inactive); in test [8], 7.43% (inactive). Further, the inhibition of aggregation in test [2] was -1.8% (inactive). The results for the nuclei count in test [2] and in test [3] were 107% and 120%, respectively. Further, the results for the fluorescence slope in test [4] and in test [6] were -0.566 (inactive) and 0.00623 (inactive), respectively. For the same compound, the NADPH fluorescence slope in test [5] was -4.5e-05 (inactive).

Turning to `Cc1ccc(-c2cc(C(=O)Nc3cc(C)ccc3C)[nH]n2)c(O)c1`, the cell count in test [1] is 390. Further, the inhibition in test [1] is -4.3% (inactive); in test [3], -50.5% (inactive); in test [7], -2.53% (inactive); in test [8], -27.3% (inactive). For the same compound, in test [2], the inhibition of aggregation is 3.8% (inactive). For the same compound, the results for the nuclei count in test [2] and in test [3] were 120% and 144%, respectively. In addition, the fluorescence slope is -0.362 (inactive) in test [4] and 0.00727 (inactive) in test [6]. In addition, the NADPH fluorescence slope in test [5] is 2.9e-05 (inactive).

Take `O=C(CCC(=O)OCCCC(F)(F)C(F)(F)F)NC1CCCCC1`: in test [1], the cell count is 424. The inhibition in test [1] was 4% (inactive); in test [3], -37.5% (inactive); in test [7], 13.9% (inactive); in test [8], 16.1% (inactive). Moreover, the inhibition of aggregation in test [2] is 5.5% (inactive). In addition, the nuclei count is 108% in test [2] and 122% in test [3]. In addition, the fluorescence slope was -0.53 (inactive) in test [4] and 0.00556 (inactive) in test [6]. The NADPH fluorescence slope in test [5] was -4e-05 (inactive).

In the case of `CN(C)C(CNc1nnnn1-c1ccccc1)c1ccco1` (stereo not given), the cell count in test [1] was found to be 632. For the same compound, the inhibition in test [1] was -7.3% (inactive); in test [3], -23.9% (inactive); in test [7] it was 8.59% (inactive); in test [8], 19.2% (inactive). The inhibition of aggregation in test [2] is -11.4% (inactive). The nuclei count was found to be 96% in test [2] and 116% in test [3]. Also, the fluorescence slope in test [4] was -0.584 (inactive); in test [6] it was 0.00677 (inactive). For the same compound, the NADPH fluorescence slope in test [5] is 4.2e-06 (inactive).

Turning to `COC(=O)c1c(N)n(-c2cc(OC)cc(OC)c2)c2nc3ccccc3nc12`, the cell count in test [1] is 700. The inhibition in test [1] was 9.4% (inactive); in test [3] it was 28.6% (inactive); in test [7], 2.96% (inactive); in test [8], -6.82% (inactive). In addition, the inhibition of aggregation in test [2] was 2.3% (inactive). The nuclei count in test [2] was determined as 84.9%; in test [3], 80%. Moreover, the fluorescence slope is -0.0659 (inactive) in test [4] and 0.00491 (inactive) in test [6]. Besides, the NADPH fluorescence slope in test [5] was -2.3e-05 (inactive).

For orientation: inhibition means the drop in the measured response relative to a control, in per cent.
